Data taken from ChEMBL document CHEMBL1139898, “Structural effects on the phosphorylation of 3-substituted 1-beta-D-ribofuranosyl-1,2,4-triazoles by human adenosine kinase” (Bioorg Med Chem Lett, 2007).
The source made the active and inactive calls. No cut-off for these calls is given here.

Legend:
[1] = biological target: Adenosine kinase (Homo sapiens) (UniProt P55263); assay: Specific activity of human adenosine kinase
How it was run: (§1)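 Aliquots at 0, 1, 2, 4 h quenched with perchloric acid, neutralized, monophosphate resolved by anion-exchange HPLC (ammonium phosphate gradient), UV at λmax; conversion kept <10%, linear.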

[2] = biological target: Adenosine kinase (Homo sapiens) (UniProt P55263); assay: Inhibition of human adenosine kinase ribavirin phosphorylation activity
How it was run: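 Human adenosine kinase (clone 20-1) in Hepes pH 6.0 buffer with KCl, MgCl₂, 1 mM ATP, BSA, deoxycoformycin at 37 °C; 0.1 μM ribavirin initial substrate with test compound at 400 μM; ribavirin monophosphate formation followed by timed aliquots, acid quench and anion-exchange HPLC with UV detection.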

[3] = biological target: Adenosine kinase (Homo sapiens) (UniProt P55263); assay: Activity of human adenosine kinase relative to ribavirin; set-up: concentration or dose not given beside the values; how it was run: as §1

Chain of Adenosine kinase (Homo sapiens) (P55263 2-362 limits assumed): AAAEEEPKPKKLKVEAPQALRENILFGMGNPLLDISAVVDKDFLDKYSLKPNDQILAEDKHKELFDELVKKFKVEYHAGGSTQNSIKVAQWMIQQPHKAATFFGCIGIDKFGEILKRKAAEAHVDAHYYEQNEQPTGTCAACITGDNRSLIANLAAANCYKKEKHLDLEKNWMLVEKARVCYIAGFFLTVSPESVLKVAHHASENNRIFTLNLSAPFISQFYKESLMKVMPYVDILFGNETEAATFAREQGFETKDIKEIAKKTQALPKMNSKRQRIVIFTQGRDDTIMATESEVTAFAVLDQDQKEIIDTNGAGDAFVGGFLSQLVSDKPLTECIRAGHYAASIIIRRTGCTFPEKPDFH

| SMILES | Activity [1] | Activity [2] | Activity [3] |
| --- | --- | --- | --- |
| NC(=O)c1ncn([C@@H]2O[C@H](CO)[C@@H](O)[C@H]2O)n1 | 203 nmol/mg/h | – | – |
| CC(=O)c1ncn([C@@H]2O[C@H](CO)[C@@H](O)[C@H]2O)n1 | 20 nmol/mg/h | inactive | 10% |
| CNC(=O)c1ncn([C@@H]2O[C@H](CO)[C@@H](O)[C@H]2O)n1 | 19 nmol/mg/h | inactive | 9% |
| O=[N+]([O-])c1ncn([C@@H]2O[C@H](CO)[C@@H](O)[C@H]2O)n1 | 36 nmol/mg/h | inactive | 18% |
| O=C(O)c1ncn([C@@H]2O[C@H](CO)[C@@H](O)[C@H]2O)n1 | < 4 nmol/mg/h | inactive | < 2% |
| COC(=N)c1ncn([C@@H]2O[C@H](CO)[C@@H](O)[C@H]2O)n1 | < 4 nmol/mg/h | inactive | < 2% |
| CC(=O)Nc1ncn([C@@H]2O[C@H](CO)[C@@H](O)[C@H]2O)n1 | < 4 nmol/mg/h | inactive | < 2% |
| C/N=C(/N)c1ncn([C@@H]2O[C@H](CO)[C@@H](O)[C@H]2O)n1 | 11 nmol/mg/h | inactive | 5% |
